Source: PubChem (several laboratories)
Sampled rows, rich in hits. Any-hit rate of the full collection: about 5.7%.
CSC inhib: cancer stem cell viability inhibitors, primary screen, luminescence; inhibition, % at 7.5 µM; actives 1.1% (n = 300,000); AID 2717, 2010; cancer stem cell-like cells viability; in the data active = inhibition above about 75%; tested in HMLE shEcad cells
Beta apoptosis: inhibitors of cytokine-induced beta cell apoptosis, primary screen, luminescence; INS-1E cytokine-induced death, ATP luminescence, 48 h; percent of positive-control rescue, neutral wells zero; protection from apoptosis, % (concentration not given with the values); actives 0.8% (n = 300,000); AID 435005, 2010;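 active = Every replicate reaches about 75%, or at least half do and their mean reaches it too, limit read from the data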;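 also: 0% = cytokine-treated negative control wells and 100% = positive control rescue; higher means more ATP so stronger rescue from cytokine killing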
T cruzi repl: inhibitors of intracellular T. cruzi growth, primary screen, luminescence, NIH3T3 host cells; T. cruzi beta-gal in NIH3T3, 90 h; inhibition, % (no concentration beside the values); actives 1.4% (n = 300,000); AID 1885, 2009;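 active = mean inhibition across valid replicates above about 55%, limit read from the data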;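 also: signal also drops with host cell toxicity which is not excluded here; 0% = plate median of DMSO wells and 100% = zero luminescence signal; higher percent means less beta-gal luminescence so fewer parasites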
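compound dosing = single 50 nL compound addition per well in DMSO | material = NIH/3T3 host cells with β-galactosidase reporter T. cruzi | input = 5,000 host fibroblasts per well | timing = ≥90 h infection period, 3 h prior cell attachment | read-out basis = percent inhibition of parasite-derived β-gal signal | detection = GalScreen β-gal luminescence, detergent lysis, 60 min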
Mdm2-MdmX inh: inhibitors of human Mdm2-MdmX association, primary screen, cell-based, luminescence, split luciferase, SaOS-2, uHTS; SaOS-2 split-luciferase Mdm2/MdmX complementation; AID 485346, 2010; actives 3% (n = 330,000); inhibition, % at 8 µM;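 active = inhibition of at least 50% at 8 µM in the primary screen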
Target sequence (O15151 whole entry, looked up): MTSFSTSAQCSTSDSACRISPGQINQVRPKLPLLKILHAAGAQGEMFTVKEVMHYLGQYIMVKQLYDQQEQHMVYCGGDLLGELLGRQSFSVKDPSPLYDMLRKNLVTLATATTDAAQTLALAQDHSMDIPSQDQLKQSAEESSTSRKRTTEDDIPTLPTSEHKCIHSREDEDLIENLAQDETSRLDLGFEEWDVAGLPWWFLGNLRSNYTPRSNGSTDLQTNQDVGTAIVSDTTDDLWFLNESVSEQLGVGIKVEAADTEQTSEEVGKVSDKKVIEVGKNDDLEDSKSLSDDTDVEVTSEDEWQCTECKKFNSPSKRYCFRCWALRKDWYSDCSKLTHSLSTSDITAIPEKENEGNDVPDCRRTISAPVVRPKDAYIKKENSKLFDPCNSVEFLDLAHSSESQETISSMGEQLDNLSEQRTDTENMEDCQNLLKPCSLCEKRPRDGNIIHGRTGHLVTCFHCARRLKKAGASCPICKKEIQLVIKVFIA
Target sequence (Q00987 whole entry, looked up): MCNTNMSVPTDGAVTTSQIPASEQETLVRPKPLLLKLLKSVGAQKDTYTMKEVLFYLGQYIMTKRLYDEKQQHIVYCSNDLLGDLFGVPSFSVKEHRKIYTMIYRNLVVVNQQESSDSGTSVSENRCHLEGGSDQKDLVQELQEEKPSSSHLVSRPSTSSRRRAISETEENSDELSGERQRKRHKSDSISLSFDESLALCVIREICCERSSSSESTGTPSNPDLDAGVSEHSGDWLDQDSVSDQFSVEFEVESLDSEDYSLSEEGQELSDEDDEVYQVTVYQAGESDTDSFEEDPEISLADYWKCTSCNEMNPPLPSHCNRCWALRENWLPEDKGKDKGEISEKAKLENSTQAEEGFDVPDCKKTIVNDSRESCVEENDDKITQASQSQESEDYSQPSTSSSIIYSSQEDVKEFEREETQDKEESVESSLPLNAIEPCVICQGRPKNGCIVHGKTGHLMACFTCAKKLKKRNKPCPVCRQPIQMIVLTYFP
SKKanGAS inh: S. pyogenes SKKanGAS growth inhibitors in kanamycin, primary screen, streptokinase expression inhibitor project, SKKanGAS strain, BacTiter-Glo luminescence | 6 h | inhibition, % at 7.5 µM | actives 1.3% (n = 300,000);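 active = mean replicate score, as percent of positive control median, at least 50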;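 also: strain carries kanamycin resistance gene driven by streptokinase promoter and grows in 40 µg/ml kanamycin; loss of luminescence reflects streptokinase promoter inhibition or plain growth inhibition; 0% = median of DMSO wells and 100% = positive control at its reference dose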
Calb FLC: C. albicans growth inhibition with fluconazole, primary screen, CaCi-2 strain, Alamar Blue fluorescence | growth inhibition, % (concentration not given with the values) | actives 0.57% (n = 300,000) | C. albicans CaCi-2 (fluconazole-resistant clinical isolate) + fluconazole, 48 h;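 active = growth inhibition above about 58% in most replicates, limit read from the data, passing the limit was not always enough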;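 also: all wells also contain fluconazole at 8 µg/ml as a sub-toxic cotreatment; 0% = median of DMSO wells and 100% = median of geldanamycin control wells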
Starred values were filed as active, the others as inactive; ? = inconclusive; . = not tested or not shown.

SMILES	CSC inhib	Beta apoptosis	T cruzi repl	Mdm2-MdmX inh	SKKanGAS inh	Calb FLC
O=c1c2cc(Cl)ccc2nc(-c2ccc([N+](=O)[O-])cc2)n1O	50.4	-2.9	-3.9	19.6	4.8	3.6
COC(=O)c1cc(C)sc1NC(=O)c1cccnc1	7.8	-7.6	5.1	7.5	-10.9	110.0*
Cc1cc(C)c(-c2csc(NC(=O)c3cc([N+](=O)[O-])ccc3N3CCOCC3)n2)c(C)c1	-3.9	6.9	66.1*	35.4	13.8	18.5
CCc1noc(C)c1C(=O)N1CCCC(C(=O)c2cc(F)ccc2OC)C1 (stereo unspecified)	-3.4	-10.8	55.2*	17.4	1.4	?
O=C(NCCc1cn2ccccc2n1)c1cc(COc2ccc3ncccc3c2)on1	3.6	104.1*	-87.8	1.4	-8.6	-5.9
CC(C)(C)c1ccc(C(=O)Nc2nnc(C3=COCCO3)o2)cc1	41.3	-0.5	25.2	12.1	80.3*	.
O=C(c1nn2c(C(F)(F)F)cc(-c3cccs3)nc2c1Br)N1CCCc2ccccc21	25.9	15.6	36.3	28.4	5.3	22.7
COc1ccc(NC(=S)NC(=O)c2cncc(Br)c2)cc1	-24.1	-12.2	-1.0	-2.0	6.8	?
CC(C)(CNC(=O)C1c2ccccc2-c2ccccc21)N1CCOCC1	-4.2	-3.9	-12.1	-16.5	-1.6	4.4
CC(C)C[C@H](NC(=O)c1nc[nH]c1C(=O)NCc1ccccc1)C(=O)OCc1ccccc1	-5.4	-11.3	2.4	3.2	54.1*	4.7
COCCNC(=O)/C(C#N)=C\c1ccc(CNC(=O)C(=O)Nc2ccc(C)c(C)c2)o1	-4.1	-0.5	-6.7	-6.8	-10.4	-17.0
Cc1cc(NC2CCCCC2)nc(NCc2ccccc2)n1	16.0	104.4*	57.5*	28.2	-3.8	0.6
c1ccc(CSC2=NNC(c3ccccn3)S2)cc1 (stereo unspecified)	124.6*	51.9	63.3*	40.8	82.9*	4.6
Cc1c(C(=O)NCc2ccc3c(c2)OCO3)oc2ccc(S(=O)(=O)N3CCCCCC3)cc12	3.8	.	55.4*	26.5	-3.7	-4.3
CC(=O)N(C)c1ccc(N=Nc2c(C)[nH]n(-c3ccccc3)c2=O)cc1	10.3	15.3	16.0	30.2	-6.0	-1.7
CCN(C(=O)c1ccc(C(C)(C)C)cc1)c1nnc(Cn2nnc3ccccc32)s1	62.0	111.8*	38.7	45.8	23.2	2.5
O=C(C1CCCCC1)N1CCC(c2nc3c(nnn3Cc3c(F)cccc3Cl)c(=O)[nH]2)CC1	-1.8	10.3	3.9	6.2	67.8*	16.5
COc1ccc(NC(=O)CCNC(=O)c2ccco2)c(OC)c1	-9.3	-5.0	-9.4	4.5	-2.8	-4.1
COc1cc(OC)c(OC)cc1/C=N/n1c(COc2ccccc2)n[nH]c1=S	15.8	11.5	8.8	9.5	-3.7	-30.7
Cn1nnnc1SCC1=C(C(=O)O)N2C(=O)C(NC(=O)C3CC3c3ccccc3)C2SC1 (stereo unspecified)	-12.3	-12.2	-1.5	23.0	100.8*	-5.4
CCOc1cc(/C=C2\C(=O)NN(c3ccccc3)C2=O)cc([N+](=O)[O-])c1O	-11.6	-0.7	-2.8	4.4	-4.2	94.7*
Brc1cc(-c2ccccc2)nc(-c2ccccc2)n1	64.7	1.5	-45.3	-7.5	51.1*	1.7
COCC(C)NC(=O)CCS(=O)(=O)c1nc(-c2ccc(OC)cc2)cc(C(F)(F)F)n1 (stereo unspecified)	-22.5	-26.8	-23.0	43.4	-11.5	-1.4
N#Cc1cnc2nc(SCc3ccccc3)nn2c1	-10.3	-0.8	11.4	-41.5	4.3	0.8
CCOc1ccc(CCNC(=O)COC(=O)COc2ccc(Br)cc2)cc1OCC	5.2	-0.7	-8.7	10.8	2.2	0.1
CCn1cc(/C=C/c2cc[n+](C)cc2)c2ccccc21	12.3	85.2*	54.7*	.	-5.0	94.2*
COc1ccc(NC(=S)NC(=O)/C=C/c2cccs2)cc1	-9.1	-0.6	3.1	2.2	-3.3	-8.0
